In PubChem BioAssay:
Active and inactive are the calls of the source.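 How the source made its calls, unless noted: active means fluorescence slope after compound addition differing from the mean of all tested samples at 99.7% confidence, mostly higher but some lower; inactive means the rest.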

Assays:
[1] = inhibitors of TNFa-induced NFkB p65 translocation, primary screen, imaging, HUVEC, MLSMR starter and 10KST1 sets (AID 438;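 active means inhibition above 20% together with a positive visual image hit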;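 further: compound added about 3h40 before a 20 min TNFalpha stimulation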;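 on inhibition: signal is the nuclear over cytoplasmic p65 intensity ratio per well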); conditions: HUVEC TNFa-induced p65 nuclear translocation; cell count: measured here: nuclei count (cytotoxicity indicator), at 2.08 µM; inhibition: at 2 µM, stronger effect = higher value, 0% TNFa-plus-vehicle, 100% no-TNFa wells
[2] = reduction of polyQ htt aggregates in cells – imaging, exon1htt(103Q)mCFP cells, high-content imaging, primary screen (AID 483;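 active means visual image review flags a hit and inhibition of aggregation exceeds 20%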;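 further: compound exposure lasted 3 days before fixation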;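 on nuclei count: percent of the per-plate median nuclei count of sample wells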); conditions: exon1htt(103Q)mCFP cell line, aggregate imaging, at 2 µM; inhibition of aggregation: stronger effect = higher value; nuclei count: measured here: cell count, toxicity
[3] = endothelial E-selectin expression blockers – imaging, HUVEC, immunofluorescence, MLSMR starter and 10KST1 sets, primary screen (AID 487;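 active means visually confirmed hit in the image check and inhibition above 20%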;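 on inhibition: signal is fraction of cell area covered by stained E-selectin grains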;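 on nuclei count: 100% = median nuclei count of all wells on the same plate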); conditions: HUVEC TNFalpha-induced E-selectin immunofluorescence imaging, at 2 µM; inhibition: stronger effect = higher value; nuclei count: measured here: cell number, toxicity
[4] = target: Voltage-gated potassium channel subunit beta-2 (Rattus norvegicus) (UniProt P62483); assay: inhibitors of rat Kvbeta2 reductase activity – biochemical, NADPH fluorescence, primary screen (AID 622;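 active means fluorescence slope higher than the sample average by over 3 SD, cut at about -0.22 in these data, passing the limit was not always enough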;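 further: slope of raw intensity against log time taken from 70 to 1610 s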); conditions: recombinant KvBeta, 4-cyanobenzaldehyde reduction, at 10 µM, stronger effect = higher value
Sequence of Voltage-gated potassium channel subunit beta-2 (Rattus norvegicus) (P62483 whole entry, looked up): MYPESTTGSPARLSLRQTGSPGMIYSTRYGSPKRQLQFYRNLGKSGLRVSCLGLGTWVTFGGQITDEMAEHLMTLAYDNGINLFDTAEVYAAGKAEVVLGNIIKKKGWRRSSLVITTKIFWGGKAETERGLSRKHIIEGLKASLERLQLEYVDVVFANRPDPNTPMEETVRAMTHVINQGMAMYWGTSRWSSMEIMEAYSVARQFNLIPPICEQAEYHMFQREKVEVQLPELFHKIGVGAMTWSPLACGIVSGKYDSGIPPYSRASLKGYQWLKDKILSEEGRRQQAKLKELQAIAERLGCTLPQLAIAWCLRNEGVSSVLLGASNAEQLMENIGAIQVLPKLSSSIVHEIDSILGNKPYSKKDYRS

[5] = target: Voltage-gated potassium channel subunit beta-2 (Rattus norvegicus) (UniProt P62483); assay: enhancers of rat Kvbeta2 NADPH turnover – biochemical, NADPH fluorescence, primary screen (AID 623;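 active means NADPH fluorescence slope more negative than the mean of all samples by about 3 SD, 99.7% confidence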;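 further: fluorescence intensity change per second fitted from 20 to 320 s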); conditions: Recombinant KvBeta, NADPH fluorescence decrease slope, 10 min; at 10 µM; stronger effect = lower value
[6] = target: Muscarinic acetylcholine receptor M4 (Homo sapiens) (UniProt P08173); assay: M4-linked GIRK flux change, two-sided – cell-based, HEK293 M4/GIRK, thallium flux, BTC-AM, M4 allosteric agonist project, primary screen (AID 625); conditions: at 10 µM, actives lie on both sides;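 further: thallium influx through GIRK channels coupled to M4 in HEK293 cells with BTC-AM dye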
Sequence of Muscarinic acetylcholine receptor M4 (Homo sapiens) (P08173 whole entry, looked up): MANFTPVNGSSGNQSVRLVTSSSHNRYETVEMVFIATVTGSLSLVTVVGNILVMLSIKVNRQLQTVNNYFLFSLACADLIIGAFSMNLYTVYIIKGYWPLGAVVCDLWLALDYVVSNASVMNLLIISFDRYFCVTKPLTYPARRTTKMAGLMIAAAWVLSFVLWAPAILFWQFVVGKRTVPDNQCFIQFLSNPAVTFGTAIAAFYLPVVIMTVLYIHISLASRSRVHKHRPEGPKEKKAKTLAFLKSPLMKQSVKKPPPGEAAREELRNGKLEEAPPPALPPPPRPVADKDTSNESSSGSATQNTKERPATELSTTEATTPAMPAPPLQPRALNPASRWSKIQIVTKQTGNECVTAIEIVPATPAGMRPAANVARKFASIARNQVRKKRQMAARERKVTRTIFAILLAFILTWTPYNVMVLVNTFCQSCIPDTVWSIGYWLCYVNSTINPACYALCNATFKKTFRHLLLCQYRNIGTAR
Method in brief: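 Material: M4/GIRK1/GIRK2 stable HEK293 cell line. Medium: pH 7.3 thallium assay buffer. Dosing: single compound concentration, 10 µM final. Schedule: 1 h dye loading, 2 min kinetic read. Measured by: kinetic fluorescence with BTC-AM dye. Read-out: post-addition slope, 15–24 s, of baseline-normalized fluorescence. Benchmarks: carbachol and DMSO controls.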

[7] = blockers of RIG-like receptor reporter activation – cell-based, Sendai virus stimulus, luciferase, 10K MLSCN set, TLR/RLR signaling modifier project, primary screen (AID 602276;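 active means inhibition at or above 50% at 10 µM; inactive means inhibition below 50%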;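 further: firefly luciferase from ISG56 promoter only with Renilla not read in this screen; 0% = Sendai virus plus DMSO and 100% = medium plus DMSO without virus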); conditions: HEK293 RL24 IRF3 luciferase reporter, at 10 µM, stronger effect = higher value
[8] = TLR3 IRF3 reporter activation blockers – cell-based, poly I:C stimulus, luciferase, 10K MLSCN set, primary screen (AID 602277;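 active means inhibition of the reporter signal at or above 50%; inactive means inhibition below 50%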); conditions: HEK293-TLR3 RL24 IRF3 luciferase reporter, at 10 µM, stronger effect = higher value

Row | Compound | cell count [1] | inhibition [1] | inhibition of aggregation [2] | nuclei count [2] [%] | inhibition [3] | nuclei count [3] [%] | fluorescence slope [4] | NADPH fluorescence slope [5] | fluorescence slope [6] | inhibition [7] | inhibition [8]
1 | CCn1nnnc1NCc1cccn1C | 401 | 11% (inactive) | -12% (inactive) | 110 | -41.2% (inactive) | 100 | -0.414 (inactive) | 0.000106 (inactive) | 0.00612 (inactive) | 16.1% (inactive) | 22% (inactive)
2 | CCCn1c(=N)n(CCOc2ccc(OC)cc2)c2ccccc21 | 665 | 21.3% (inactive) | 5.9% (inactive) | 92.6 | 15.1% (inactive) | 139 | -0.466 (inactive) | -4.2e-05 (inactive) | 0.00387 (inactive) | 20.2% (inactive) | 15.4% (inactive)
3 | COc1ccc(OC)c(N(CC(=O)N2CCN(c3cc(Cl)ccc3C)CC2)S(C)(=O)=O)c1 | 497 | -7.3% (inactive) | 23.1% (inactive) | 61.4 | -13.6% (inactive) | 105 | -0.572 (inactive) | -5.2e-05 (inactive) | 0.00582 (inactive) | 17% (inactive) | 24.6% (inactive)
4 | COC(=O)c1cc(NC(=O)C2COc3ccccc3O2)cc(C(=O)OC)c1 (stereo unspecified) | 462 | 6.8% (inactive) | 16.1% (inactive) | 101 | -15.6% (inactive) | 107 | -0.517 (inactive) | -3e-05 (inactive) | 0.00524 (inactive) | 11.6% (inactive) | -7.02% (inactive)
5 | CC1c2nc3ccccc3n2C(CC(=O)NCc2ccccn2)C(=O)N1Cc1ccccc1 (stereo unspecified) | 678 | -3.4% (inactive) | -12.5% (inactive) | 119 | -115% (inactive) | 119 | -0.505 (inactive) | -1.2e-05 (inactive) | 0.0053 (inactive) | 15% (inactive) | 22.6% (inactive)
6 | C=CCOC(=O)C(C#N)c1nc2ccccc2nc1N1CCN(Cc2ccccc2)CC1 (stereo unspecified) | 469 | -5.7% (inactive) | -12.3% (inactive) | 94.6 | -69.4% (inactive) | 181 | -0.402 (inactive) | 6.8e-05 (inactive) | 0.0023 (inactive) | 10.9% (inactive) | 18.7% (inactive)
7 | COc1ccc(Cn2c(=O)[nH]c3cc(C(=O)NCCCN4CCCC4)ccc3c2=O)cc1 | 474 | -5.2% (inactive) | 30.8% (inactive) | 88.2 | 30.4% (inactive) | 139 | -0.26 (inactive) | -1.4e-05 (inactive) | 0.00648 (inactive) | 11% (inactive) | -6.33% (inactive)
8 | COc1ccccc1NC(=O)N1CCCC1C(=O)NC1CCCCC1 (stereo unspecified) | 582 | 0.4% (inactive) | 9% (inactive) | 92.5 | -19.7% (inactive) | 121 | -0.227 (inactive) | -2.2e-05 (inactive) | 0.00721 (inactive) | 15.6% (inactive) | 11.1% (inactive)
9 | Cc1nc(NCCNC(=O)c2ccco2)c2c(C)c(C)sc2n1 | 803 | -4.2% (inactive) | -8.7% (inactive) | 136 | -34.1% (inactive) | 117 | -0.548 (inactive) | 1.6e-05 (inactive) | 0.00498 (inactive) | 12.1% (inactive) | 6.83% (inactive)
10 | Brc1ccc(C2=Nn3c(nnc3-c3ccncc3)SC2)cc1 | 369 | 2.2% (inactive) | -12.9% (inactive) | 123 | -12.7% (inactive) | 117 | -0.544 (inactive) | 3.4e-05 (inactive) | 0.00451 (inactive) | 13.7% (inactive) | 0.85% (inactive)
11 | O=C(c1ccccc1)c1ccc(N2CCOCC2)c(NC(=O)c2ccco2)c1 | 318 | -13% (inactive) | -8.7% (inactive) | 114 | -23.2% (inactive) | 119 | -0.421 (inactive) | 1e-05 (inactive) | 0.0062 (inactive) | 14.1% (inactive) | 17.3% (inactive)
12 | O=C(O)COc1ccc2occ(C(=O)c3ccccc3)c2c1 | 232 | -4.4% (inactive) | 24.2% (inactive) | 94.5 | -56.2% (inactive) | 104 | -0.592 (inactive) | -4.3e-05 (inactive) | 0.00364 (inactive) | 10.3% (inactive) | 4.56% (inactive)
13 | CCOc1cccc(C(=O)Nc2cccc(-c3nc4ncccc4o3)c2C)c1 | 333 | 3.3% (inactive) | 10.5% (inactive) | 103 | -46.8% (inactive) | 108 | -0.545 (inactive) | -3e-05 (inactive) | 0.00572 (inactive) | 11.9% (inactive) | -11.2% (inactive)
14 | CCn1c(SCC(=O)N2CCCc3ccccc32)nnc1-c1cccs1 | 697 | 1.4% (inactive) | 4.3% (inactive) | 98.7 | -172% (inactive) | 129 | -0.531 (inactive) | -2.4e-05 (inactive) | 0.00467 (inactive) | 14% (inactive) | 13.4% (inactive)
15 | COCC(=O)Nc1sc2c(c1C(=O)OC)CCC(C)C2 (stereo unspecified) | 421 | 5.5% (inactive) | -7.6% (inactive) | 94.2 | -127% (inactive) | 126 | -0.471 (inactive) | -3.9e-05 (inactive) | 0.00475 (inactive) | 16.5% (inactive) | -17% (inactive)
16 | O=C1CC(c2ccc(Cl)cc2)n2nc(N3C(=O)c4ccccc4C3=O)nc2N1 (stereo unspecified) | 346 | 11.4% (inactive) | -2.1% (inactive) | 104 | 30.5% (inactive) | 98.9 | -0.587 (inactive) | -3.9e-05 (inactive) | 0.00353 (inactive) | 16.6% (inactive) | 24.4% (inactive)
17 | Cc1ccc2[nH]c(=O)c(CN(CCCO)S(=O)(=O)c3c(C)ccc4nsnc34)cc2c1 | 334 | -2.5% (inactive) | -11.4% (inactive) | 103 | -54.5% (inactive) | 120 | -0.459 (inactive) | -3e-05 (inactive) | 0.00552 (inactive) | 11.1% (inactive) | 29.7% (inactive)
18 | OCCN1CCN(CC(O)COc2ccc3ccccc3c2)CC1 (stereo unspecified) | 581 | -10.8% (inactive) | 0.6% (inactive) | 101 | -51.6% (inactive) | 106 | -0.414 (inactive) | -7.3e-05 (inactive) | 0.00595 (inactive) | 11.6% (inactive) | 15.2% (inactive)
19 | O=C(CSc1ncnc2ccccc12)N1CCN(c2ccccc2)CC1 | 567 | -10.9% (inactive) | 10.5% (inactive) | 99.4 | 9.1% (inactive) | 108 | -0.47 (inactive) | 3.6e-05 (inactive) | 0.00572 (inactive) | 1.94% (inactive) | 15.7% (inactive)
20 | CC(C(=O)N1CCCCC1)n1ncn2cccc2c1=O (stereo unspecified) | 397 | -2.5% (inactive) | 0.4% (inactive) | 94.2 | -4.6% (inactive) | 97.4 | -0.595 (inactive) | -2.8e-05 (inactive) | 0.00463 (inactive) | 6.93% (inactive) | 98.3% (active)
21 | CC(C)Cn1c(=O)c(C(=O)NCc2ccccn2)c(O)c2ccccc21 | 771 | -20.7% (inactive) | -28.1% (inactive) | 104 | -24% (inactive) | 108 | -0.37 (inactive) | -4.4e-05 (inactive) | 0.00508 (inactive) | 10.4% (inactive) | -3.14% (inactive)
22 | COCCN1C(=O)C(=O)/C(=C(/O)c2cccc(S(=O)(=O)N(C)C)c2)C12C(=O)N(C)c1ccccc12 (stereo unspecified) | 584 | -22.3% (inactive) | 5.4% (inactive) | 115 | -76.4% (inactive) | 107 | -0.483 (inactive) | -5e-05 (inactive) | 0.00617 (inactive) | 8.34% (inactive) | 33.7% (inactive)
23 | CC(C)(C)n1nc2c(c1NC(=O)COc1ccc(Cl)cc1)CSC2 | 643 | 3.8% (inactive) | 13.9% (inactive) | 93.1 | 30.9% (inactive) | 95.3 | -0.467 (inactive) | -3.3e-06 (inactive) | 0.00791 (inactive) | 18% (inactive) | 25.3% (inactive)
24 | Cc1cc(C)c2nc(N)sc2c1 | 615 | 6.3% (inactive) | 31.1% (inactive) | 67.2 | 16% (inactive) | 107 | -0.281 (inactive) | -1.5e-05 (inactive) | 0.00618 (inactive) | -28.1% (inactive) | -46.7% (inactive)
25 | CCOC(=O)C1CCCN(c2nc3ccccc3nc2C(C#N)C(=O)NCc2ccccc2)C1 (stereo unspecified) | 703 | 9.6% (inactive) | -4.3% (inactive) | 103 | -40% (inactive) | 126 | -0.459 (inactive) | -2.8e-05 (inactive) | 0.00538 (inactive) | 7.48% (inactive) | 12.6% (inactive)
26 | CC(C)OP(=O)(c1ccc(N(C)C)cc1)C(O)c1ccccc1F (stereo unspecified) | 720 | -7.2% (inactive) | 12.5% (inactive) | 117 | -14.7% (inactive) | 117 | -0.541 (inactive) | -5.1e-05 (inactive) | 0.00489 (inactive) | 11.8% (inactive) | 22.5% (inactive)
